The list is not random: actives were taken first. Their share in the collection is about 1.9%.
PLC-gamma1 inh = blocks human PLC-gamma1 enzyme activity. inhibition, % at 12.2 µM. purified PLC-gamma1, fluorogenic substrate, fluorescence. 370,000 compounds, 0.84% hits. AID 720700
PLCb3 inh = blocks human PLC-beta3 enzyme activity; Q01970; Purified PLC-beta3, fluorogenic substrate, fluorescence; inhibition, % at 12.2 µM; 370,000 compounds, 0.18% hits; in the data active means inhibition above about 11%;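 further: 0% = median of compound wells on plate and 100% = full blocker control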
sPLA2-III inh = Blocks human group III sPLA2 activity; Q9NZ20; QFRET BODIPY PC-A2 liposome hydrolysis, fluorescence; AID 743126; 370,000 compounds, 0.56% hits; inhibition, % at 12.2 µM;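 active means inhibition above mean plus 3 SD of compounds lying within the high and low control bounds, cut at about 19% in these data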;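 further: 0% = median of test compound wells and 100% = no enzyme DMSO wells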
TbMetRS inhib = Trypanosoma brucei MetRS inhibition | purified T. brucei MetRS, ATP depletion, Kinase-Glo luminescence | inhibition, % at 11.9 µM | 360,000 compounds, 0.4% hits | AID 624268;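 active means inhibition above a per-plate cutoff of the control wells' mean inhibition plus 3 SD, cut at about 5.5% in these data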;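 further: 0% = DMSO wells median and 100% = median of wells with control inhibitor compound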
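System: purified T. brucei MetRS enzyme / Detection: Kinase-Glo luciferase luminescence reporting remaining unconsumed ATP / Medium: HEPES buffer with MgCl2, KCl, DTT, spermine, BSA, pyrophosphatase / Replication: singlicate, one well per compound / Evaluation: percent inhibition relative to median high and low control wells / Schedule: 2 h aminoacylation at 25 °C after 15 min preincubation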
PLCgamma1 ctr = counter-screen for PLC-beta3 inhibitors: inhibitors of human PLC-gamma1 | shares compounds with PLC-gamma1 inh | purified PLC-gamma1, fluorogenic substrate, fluorescence | inhibition, % at 12.3 µM | 3,300 compounds, 3.1% hits | AID 743258
PLCbeta3 conf = human PLC-beta3 inhibition, confirmation. 3,300 compounds, 1% hits. purified PLC-beta3, fluorogenic substrate fluorescence. inhibition, % at 12.3 µM. shares compounds with PLC-gamma1 inh; in the data active means inhibition above about 11%
sPLA2 confirm = human GIII-sPLA2 inhibition, confirmation. shares compounds with sPLA2-III inh. recombinant hGIII-sPLA2, BODIPY PC-A2 QFRET fluorescence. inhibition, % at 12.2 µM. 2,000 compounds, 34% hits. AID 743280;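 active means mean inhibition across triplicates above the hit cutoff set in the earlier primary screen, cut at about 19% in these data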;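 further: 0% = enzyme with DMSO and 100% = DMSO wells lacking enzyme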
535nm interf = counter-screen for HGIII-sPLA2 inhibitors: 535nm fluorescence interference; inhibition, % at 12.2 µM; shares compounds with sPLA2-III inh; BODIPY FL product fluorescence interference, QFRET; 2,000 compounds, 8.5% hits; AID 743282;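 active means average inhibition above the solvent-only control mean plus 3 SD, cut at about 6% in these data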;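 further: 0% = DMSO with substrate plus product and 100% = DMSO with substrate alone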
BODIPY interf DR = 535nm optical interference dose response, HGIII-sPLA2 counter-screen | shares compounds with sPLA2-III inh | BODIPY FL product fluorescence interference, cell-free | IC50, µM | 240 tested, under 10 active | AID 743455;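 active means IC50 at or below 10 µM; inactive means IC50 above 10 µM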
The depositor's hits bear a star; i = inactive; / = no result shown. Unless noted, no stated cut-off is given here; in the data, active means inhibition above about 9.5%; inactive means the rest.

SMILES | PLC-gamma1 inh | PLCb3 inh | sPLA2-III inh | TbMetRS inhib | sPLA2 confirm | 535nm interf | others
C[C@H]1[C@@H](NC(=O)c2ccc(Cl)cc2)CC[C@@]23CCCN2C(=O)CCC[C@@H]13 | -2 | -1 | 7 | / | / | /
COc1cc2c(cc1OC)CN(c1ccc([N+](=O)[O-])cc1Cl)CC2 | -5 | -5 | 3 | 5 | / | /
CC(=O)Nc1ccc(NC(=S)Nc2ccc(F)cc2)cc1 | -4 | 0 | 5 | 0 | / | /
COc1ccc2c(c1C(=O)/C=C/c1ccccc1)OC(C)(C)C=C2 | -1 | -7 | 4 | / | / | /
CN(C1=C(N2CCOCC2)C(=O)c2ccccc2C1=O)c1ccccc1 | -6 | -7 | 25* | 1 | 44* | 2 | BODIPY interf DR=>122
N#CCC[C@@H]1CC[C@]2(CCCN(Cc3ccc(Br)cc3)C2)O1 | 9.5* | 3 | 22* | / | -5 | -12 | PLCgamma1 ctr=3;PLCbeta3 conf=5
COc1ccc(C(=O)NNC(=S)NC(=O)c2cccs2)cc1 | -1 | -3 | 21* | 1 | 40* | 2 | BODIPY interf DR=>122
Cc1noc(/C=C/N(C)C)c1S(=O)(=O)N1CCN(c2ccccc2)CC1 | -1 | 0 | 11 | 0 | / | /
Cc1ccc(S(=O)(=O)N(C)C)cc1NC(=O)C1CCCC1 | -12 | -7 | -2 | -1 | / | /
COc1ccc(C(=O)NC(=S)Nc2nc(C)c(C(=O)N(C)C)s2)cc1 | 5 | 4 | 22* | -1 | 15 | -4
Cc1cccc(NC(=S)N2CCN(c3ccc(F)cc3)CC2)c1 | 1 | -3 | 26* | -1 | 11 | -5
Cc1cnc(C(=O)OCC(=O)Nc2ccc(Br)cc2F)cn1 | -4 | -5 | 10 | 0 | / | /
O=S1(=O)CCS(=O)(=O)C1c1ccccc1 | 9 | -5 | 20* | 0 | -2 | -5
Cc1cc(C)nc(SCc2ccc(C(=O)N/N=C/c3cccc(O)c3O)cc2)n1 | -7 | -5 | 26* | 1 | 38* | -29 | BODIPY interf DR=>122
S=c1[nH]nc(-c2cccs2)n1Cc1ccccc1 | -153 | -204 | 20* | 0 | 21* | 3
Nc1cc(N)c2c(c1)C(=O)c1ccccc1-2 | 9.8* | 7 | 20* | 0 | 38* | 4 | PLCgamma1 ctr=-3;PLCbeta3 conf=3;BODIPY interf DR=>122
CCc1cccc(CC)c1NC(=S)NCC(c1cccnc1)N1CCOCC1 (stereo not given) | 6 | -4 | 24* | -1 | 18 | -6
COC(=O)c1cc2c(c3c4cc(C)ccc4n(S(=O)(=O)c4cccc(C)c4)c13)C(=O)N(Cc1ccc(C(F)(F)F)cc1)C2 | 1 | 0 | 0 | / | / | /
CC(C)n1cc(C(N)=S)c(=O)n(Cc2ccccc2)c1=O | 1 | -7 | 21* | 0 | 12 | -4
O=S(=O)(c1ccccc1Br)N(Cc1cn(Cc2ccccc2)nn1)C1CC1 | 0 | -1 | 0 | / | / | /
CCOc1ccc(N(CC)S(=O)(=O)c2c(C)[nH]c(=O)[nH]c2=O)cc1 | 3 | -1 | -1 | 0 | / | /
C[C@H]1[C@@H](OC(=O)N2CCN(c3ccccc3)CC2)CC[C@@]23CCCN2C(=O)CCC[C@@H]13 | 2 | 1 | 0 | / | / | /
CCCC/C=C1/C(c2ccccc2)N(Cc2ccc(OC)cc2OC)C2=NC(c3ccccc3)CC(=O)N21 (stereo not given) | -1 | 1 | -2 | / | / | /
Cc1ccc(S(=O)(=O)Nc2ccc3c(c2)CCC3)cc1 | -1 | -2 | -15 | 0 | / | /
CC(=O)c1cccc(NC(=O)C2=CN3CCS(=O)(=O)N=C3C=C2)c1 | -19 | -31 | 20* | 0 | -5 | -7
SMILES | PLC-gamma1 inh | PLCb3 inh | sPLA2-III inh | TbMetRS inhib | sPLA2 confirm | 535nm interf | others
CC(=O)c1ccc(S(=O)(=O)N2CCCc3ccccc32)cc1 | 7 | -1 | -8 | -1 | / | /
Cc1ccsc1/C=N/NC(=O)c1nnn(-c2nonc2N)c1C | 1 | -5 | 2 | 0 | / | /
COc1ccc(C(=O)Oc2ccc3c(c2)OCO3)cc1OC | 0 | 6 | 10 | 0 | / | /
O=C(O)c1cc(O)c2c(c1)[C@H]([C@H]1c3cc(C(=O)O)cc(O)c3C(=O)c3c(O[C@@H]4O[C@H](CO)[C@@H](O)[C@H](O)[C@H]4O)cccc31)c1cccc(OC3O[C@H](CO)[C@@H](O)[C@H](O)[C@H]3O)c1C2=O (stereo not given in full) | 33* | 19* | 27* | 1 | 3 | 1 | PLCgamma1 ctr=28*;PLCbeta3 conf=7
Cc1ccc(COc2coc(CN3CCN(C(=O)c4ccco4)CC3)cc2=O)cc1 | 1 | -3 | 13 | 0 | / | /
COC(=O)C1=C(C)NC2=C(C(=O)CC(C)(C)C2)C1c1cnn(C)c1C (stereo not given) | -191 | -245 | 21* | 0 | 1 | -3
CCOC(=O)c1sc(NC(=S)NC(=O)c2ccco2)nc1C | 0 | -8 | 27* | -1 | 15 | 2
COc1ccc(/C=C/C(=O)NC(=S)NNC(=O)c2cccs2)cc1 | -18 | -19 | 8 | 0 | / | /
O=c1c2ccc(F)cc2nc2sc(Nc3ccc4c(c3)CCC4)nn12 | -1 | -3 | 5 | / | / | /
CCSC1=NCCN1S(=O)(=O)c1ccc(Cl)cc1 | -1 | 1 | 22* | -1 | 6 | -6
COc1cccc(N=Nc2c(=O)[nH]n3c(C)cc(C)nc23)c1 | 3 | 4 | 22* | 0 | -5 | 0
CN(C1=C(NC(=O)c2ccc(Cl)cc2)C(=O)c2ccccc2C1=O)c1ccccc1 | 12* | 1 | 44* | -2 | 49* | 7.6* | PLCgamma1 ctr=7;PLCbeta3 conf=5
CCCCCCCCCc1conc1C(=O)/C=C/c1ccco1 | 0 | -7 | 24* | 0 | -2 | -7
CN1C2CCCC1CC(NC(=O)c1nn(C)c3ccccc13)C2 (stereo not given) | 0 | 3 | 11 | / | / | /
COc1ccccc1N1CCN(C(=O)C(=O)c2c(C)n(C)c3ccccc23)CC1 | 4 | -1 | -2 | 0 | / | /
COC(=O)[C@]12C[C@H](CC(=O)N3CCCC3)C(=O)N(Cc3ccc(Cl)cc3Cl)C1=C[C@H](C(C)C)O[C@@H]2C1CC1 | 3 | 0 | -6 | / | / | /
O=C1c2ccccc2C(=O)c2c(NCc3cccnc3)cccc21 | -3 | -4 | 3 | 0 | / | /
Cc1onc(-c2ccccc2Cl)c1C(=O)NC(C)c1ccccc1 (stereo not given) | 0 | -2 | 14 | 1 | / | /
